Results of several laboratories.
Lines come from different studies, so protocols differ. pIC50: −log10 of the molar value.
Target: Amine oxidase [flavin-containing] B (MAOB, Homo sapiens, UniProt P27338)
Effect on: enzyme activity
Action: inhibitor
Residues used in one study (P27338 1-520): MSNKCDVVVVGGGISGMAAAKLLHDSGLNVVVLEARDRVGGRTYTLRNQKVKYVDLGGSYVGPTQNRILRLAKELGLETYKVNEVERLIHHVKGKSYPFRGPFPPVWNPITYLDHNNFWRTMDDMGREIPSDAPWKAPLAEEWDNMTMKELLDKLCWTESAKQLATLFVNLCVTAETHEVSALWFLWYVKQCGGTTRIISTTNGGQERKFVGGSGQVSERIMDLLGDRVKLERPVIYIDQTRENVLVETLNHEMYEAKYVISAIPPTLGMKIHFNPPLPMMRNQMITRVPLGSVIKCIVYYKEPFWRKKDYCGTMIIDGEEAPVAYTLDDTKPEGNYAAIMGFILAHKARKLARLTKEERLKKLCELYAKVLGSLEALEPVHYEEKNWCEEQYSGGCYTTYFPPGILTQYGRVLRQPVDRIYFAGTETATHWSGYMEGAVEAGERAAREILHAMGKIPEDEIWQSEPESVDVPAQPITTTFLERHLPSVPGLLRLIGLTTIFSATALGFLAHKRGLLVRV

c1ccc(Nc2nccc(-c3cccnc3)n2)cc1  pIC50 (fluorescence): 6.40
COC(=O)c1ccc(C(=O)OC)c(NC(=O)c2cc(Cl)ccc2O)c1  pIC50: < 6.00
CCn1c(-c2nc3cc(C(=O)N4CCC[C@@H](N)C4)cc(OC)c3n2C)cc2cccnc21  pIC50: 4.60
COc1cc(/C=C/C(=O)N2CCC(Cc3ccccc3)CC2)ccc1OC1CCCCC1  pIC50 (fluorescence): 6.25
O=c1cc(-c2ccc(O)cc2)oc2c([C@@H]3O[C@H](CO)[C@@H](O)[C@H](O)[C@H]3O)c(O)c([C@@H]3O[C@H](CO)[C@@H](O)[C@H](O)[C@H]3O)c(O)c12  pIC50: 4.36
COc1ccc(/C=C/C(=O)N2CCC(Cc3ccccc3)CC2)cc1OC  pIC50 (fluorescence): 5.96
O=c1cc(-c2ccc(O)cc2)oc2c([C@@H]3O[C@H](CO)[C@@H](O)[C@H](O)[C@H]3O)c(O)cc(O)c12  pIC50: 4.47
O=C(Nc1ccc(Br)cc1)c1cc(Cl)ccc1O  pIC50: 6.86
O=C(c1ccc(O)cc1O)[C@H](O)[C@@H](O)c1ccc(O)cc1  pIC50: 4.52
COc1cc(/C=C/C(=O)N2CCC(Cc3ccccc3)CC2)ccc1OCc1ccccc1  pIC50 (fluorescence): 5.42
CSc1ccc(CNc2nc3ccccc3n3cnnc23)cc1  pIC50 (fluorescence): 6.60
O=c1cc(-c2ccc(O)cc2)oc2cc(O)c([C@@H]3O[C@H](CO)[C@@H](O)[C@H](O)[C@H]3O)c(O)c12  pIC50: 4.63
O=c1[nH]c(-c2ccccc2)cnc1-c1ccccc1  pIC50 (fluorescence): 6.85
O=C1C[C@@H](c2cc(O)cc(O)c2)Oc2cc(O)ccc21  pIC50: 4.92
COc1ccc(/C=C/C(=O)N2CCc3ccccc3C2)cc1OC  pIC50 (fluorescence): 6.14
Cn1c(=O)[nH]c(=O)n2c(CC(=O)Nc3cccc4ccccc34)cnc12  pIC50 (fluorescence): 5.06
